Assay outcomes deposited in PubChem by several laboratories.
CFTR F508del cor: CFTR F508del correction in bronchial cells; CFBE cells, YFP halide quenching; stimulated with forskolin plus potentiator P3; % fluorescence drop versus neutral controls; activity (quench increase), % at 7.58 µM; 350,000 compounds, 0.36% hits;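 active = mean added fluorescence quench of at least 8% versus neutral control, with both replicates also reaching 8%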;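 also: cells transiently co-express mutant CFTR-F508del with the halide-sensitive YFP; corrector assay measuring rescue of mutant channel to the surface after 24 h compound exposure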
STEP block: inhibitors of human striatal-enriched phosphatase STEP; P54829; recombinant STEP, OMFP fluorogenic substrate, fluorescence; inhibition, % at 20 µM; 360,000 compounds, 0.25% hits; AID 588621;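 active = inhibition at 20 µM, scaled per plate between control wells, above about 37%, limit read from the data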;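 also: 0% = DMSO with enzyme and substrate and 100% = substrate only without enzyme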
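material = STEP tyrosine phosphatase | reagent = fluorogenic phosphatase substrate OMFP at 25 µM final | doses = single compound dose of 20 µM, 1% DMSO final | schedule = 20 min reaction, room temperature, in the dark | measured by = fluorescence, 480/540 nm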
LMPTP block: blocks human LMPTP phosphatase; recombinant LMPTP-A, OMFP fluorogenic substrate, fluorescence intensity; inhibition, % at 20 µM; 360,000 compounds, 0.22% hits;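 active = compounds that cut the enzyme signal by at least half of the control window in the single-dose screen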;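 also: plate controls were DMSO wells with enzyme plus substrate for no effect and substrate without enzyme for full effect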
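Test system: LMPTP-A phosphatase enzyme. Amount: LMPTP-A at 0.625 nM final in the reaction. Reagent: OMFP substrate, 400 µM final. Times: 50 min at room temperature. Signal: endpoint fluorescence intensity from OMFP dephosphorylation. Read-out basis: % inhibition. Benchmarks: no-enzyme and uninhibited controls.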
Scp1 inh: blocks human Scp-1 phosphatase activity. 340,000 compounds, 0.88% hits. Recombinant Scp1, phosphopeptide, malachite green phosphate absorbance. Q9GZU7. AID 493091. inhibition, % at 20 µM;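 active = inhibition above about 50% at 20 µM, limit read from the data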;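 also: plate controls were DMSO wells with enzyme for no effect and wells lacking enzyme for full effect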
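System: truncated SCP-1 phosphatase (76-261aa); medium: Tris acetate buffer pH 5.5 with MgCl2 and Tween-20; incubation: 45 min room-temperature reaction, 5 min colour, 30 min stabiliser; compound: single 20 µM dose, 1% DMSO; reagent: Phosphorylated 17-residue peptide substrate; read-out: % inhibition at 20 µM; technique: colorimetric free-phosphate detection, absorbance 630 nm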
SUMO1 PPI mod: modulators of human SUMO1-mediated protein-protein interactions. P63165. 360,000 compounds, 0.33% hits. inhibition, % at 20 µM. SUMO1 binding to a labelled peptide, TR-FRET, 1 h. AID 602429; in the data active = inhibition above about 37%
DNMT1 block: blocks human DNA methyltransferase DNMT1; 360,000 compounds, 0.83% hits; inhibition (reported as % activation of signal), % at 10 µM; DNMT1 molecular beacon, Hinp1I cleavage, fluorescence; AID 588458; in the data active = inhibition above about 50%
Target sequence (P26358 504-1616 limits assumed): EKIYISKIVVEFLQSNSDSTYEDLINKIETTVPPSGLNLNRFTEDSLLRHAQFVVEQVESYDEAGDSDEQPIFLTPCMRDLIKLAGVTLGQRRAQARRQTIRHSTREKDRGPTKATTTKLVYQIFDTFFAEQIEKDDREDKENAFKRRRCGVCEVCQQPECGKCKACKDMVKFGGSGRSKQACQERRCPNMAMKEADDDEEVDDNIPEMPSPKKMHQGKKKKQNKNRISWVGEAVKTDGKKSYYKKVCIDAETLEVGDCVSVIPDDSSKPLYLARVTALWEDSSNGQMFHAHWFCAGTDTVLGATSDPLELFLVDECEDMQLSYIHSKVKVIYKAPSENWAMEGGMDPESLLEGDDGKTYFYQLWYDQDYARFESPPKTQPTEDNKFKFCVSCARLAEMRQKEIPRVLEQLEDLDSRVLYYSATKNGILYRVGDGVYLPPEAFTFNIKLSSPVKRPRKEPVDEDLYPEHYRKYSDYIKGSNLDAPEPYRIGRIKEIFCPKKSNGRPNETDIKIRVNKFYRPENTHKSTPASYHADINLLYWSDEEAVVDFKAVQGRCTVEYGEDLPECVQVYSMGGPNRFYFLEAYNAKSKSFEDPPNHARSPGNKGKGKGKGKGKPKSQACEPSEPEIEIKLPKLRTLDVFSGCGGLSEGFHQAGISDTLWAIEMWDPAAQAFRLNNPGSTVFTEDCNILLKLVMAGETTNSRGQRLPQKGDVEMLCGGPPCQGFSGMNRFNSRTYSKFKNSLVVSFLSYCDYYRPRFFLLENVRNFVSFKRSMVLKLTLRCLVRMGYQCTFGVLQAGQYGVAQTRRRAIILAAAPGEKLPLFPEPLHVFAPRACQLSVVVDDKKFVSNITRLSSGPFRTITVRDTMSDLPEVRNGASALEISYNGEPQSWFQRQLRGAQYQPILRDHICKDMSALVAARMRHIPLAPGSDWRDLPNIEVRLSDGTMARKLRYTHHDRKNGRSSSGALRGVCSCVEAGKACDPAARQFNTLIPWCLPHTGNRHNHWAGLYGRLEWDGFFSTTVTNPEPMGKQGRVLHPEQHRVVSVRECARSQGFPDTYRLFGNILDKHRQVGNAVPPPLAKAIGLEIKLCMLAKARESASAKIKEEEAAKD
Numbers without * were called inactive; ! = not active in a repeat. In the library only some 1.6% were active in any assay of this set; here they are far more common.

For COc1ccc(S(=O)(=O)N(CC(=O)NCc2cccnc2)Cc2ccccc2)cc1 the results were CFTR F508del cor -1, STEP block -4, LMPTP block 0, Scp1 inh -3, SUMO1 PPI mod -2 and DNMT1 block 6.
Screening S=C1NCN(Cc2ccco2)CN1 returned CFTR F508del cor 1, STEP block 3, LMPTP block -1, Scp1 inh -5, SUMO1 PPI mod 0 and DNMT1 block 2.
`Cc1ccc(C)c(C(=O)CN2Cc3ccccc3C2=O)c1` gave CFTR F508del cor 2, STEP block 0, LMPTP block 0, Scp1 inh -9, SUMO1 PPI mod 46* and DNMT1 block 0.
For Nc1c(C(=O)NC2CC2)sc2nc3c(c(-c4ccco4)c12)CC/C3=C/c1ccco1 the results were STEP block 15, LMPTP block 71*, Scp1 inh 84*, SUMO1 PPI mod 95* and DNMT1 block 91*.
For COc1ccc(Cn2c(=O)[nH]c3cc(C(=O)N4CCN(c5ccc(C(C)=O)cc5)CC4)ccc3c2=O)cc1 the results were CFTR F508del cor -1, STEP block 0, LMPTP block 1, Scp1 inh -4, SUMO1 PPI mod 57* and DNMT1 block -2.
For COc1cc(/C=C2\SC(N)=NC2=O)ccc1OCC(=O)Nc1ccc(C)cc1 the results were STEP block -2, LMPTP block 0, Scp1 inh 6, SUMO1 PPI mod 6 and DNMT1 block 54*.
`Cc1ccccc1P(=O)(c1ccccc1)c1ccccc1C` gave CFTR F508del cor -2, STEP block -3, LMPTP block -2, SUMO1 PPI mod 44* and DNMT1 block -1.
`C[C@H](CO)N1C[C@H](C)[C@@H](CN(C)S(=O)(=O)c2ccccc2)Oc2ccc(N(C)C)cc2CC1=O` gave CFTR F508del cor -1.
C/C=C/c1ccc2c(c1)O[C@@H](CN(C)C(=O)c1ccccn1)[C@@H](C)CN([C@@H](C)CO)S2(=O)=O was read as CFTR F508del cor -1.
For CC(C)c1ccc(OCC(=O)N2CCc3ccccc3C2)cc1 the results were CFTR F508del cor 2, STEP block 2, LMPTP block 3, Scp1 inh 0, SUMO1 PPI mod -1 and DNMT1 block 3.
For Cc1nn2cc(-c3cccc(Cl)c3)cnc2c1Br the results were CFTR F508del cor 9.5*, STEP block 0, LMPTP block 1, Scp1 inh -1, SUMO1 PPI mod -7 and DNMT1 block 4.
Screening CCCCc1nc(Cl)c(CO)n1Cc1ccc(-c2ccccc2-c2nn[nH]n2)cc1 returned CFTR F508del cor 8.1*, STEP block 0, LMPTP block -1, Scp1 inh -6, SUMO1 PPI mod 5 and DNMT1 block 0.
For CC(=O)Oc1ccc(N2C(=O)c3cccc4c([N+](=O)[O-])ccc(c34)C2=O)cc1 the results were CFTR F508del cor 32*, STEP block -2, LMPTP block -2, Scp1 inh -4, SUMO1 PPI mod -34 and DNMT1 block 25.
O=C(O)c1cccc(-n2sc3ccccc3c2=O)c1 was read as CFTR F508del cor -5, STEP block 4, LMPTP block -3, Scp1 inh 88*, SUMO1 PPI mod 7 and DNMT1 block 14.
For O=C(CSc1nnc2ccccn12)Nc1ccc2c(c1)OCO2 the results were CFTR F508del cor -1, STEP block 2, LMPTP block 0, Scp1 inh 1, SUMO1 PPI mod 0 and DNMT1 block -1.
Screening C=Cc1c(C)c2cc3[nH]c(cc4nc(cc5nc(cc1[nH]2)C(C)=C5CCC(=O)O)C(CCC(=O)O)=C4C)c(C)c3C=C returned CFTR F508del cor -1, STEP block 1, LMPTP block 5, Scp1 inh 64*!, SUMO1 PPI mod 112*! and DNMT1 block 79*.
`C[C@@H]1CN([C@H](C)CO)C(=O)c2cccc(NC(=O)Nc3ccc(C(F)(F)F)cc3)c2O[C@@H]1CN(C)C` gave CFTR F508del cor 2.
`C[C@H](CO)N1C[C@H](C)[C@@H](CN(C)C(=O)NC2CCCC2)Oc2ncc(C#CCN(C)C)cc2C1=O` gave CFTR F508del cor 3.
Screening CN(C)CCNC(=O)c1cccc(-c2cnc3c(NC=O)cc(-c4cccs4)cn23)c1 returned CFTR F508del cor -2, STEP block 4, LMPTP block -2, SUMO1 PPI mod 51* and DNMT1 block -5.
COc1cccc(-c2ccc([C@H]3[C@@H](CO)N(C(=O)c4ccccn4)[C@H]3C#N)cc2)c1 was read as CFTR F508del cor 15*.
`C[C@H]1CN([C@@H](C)CO)C(=O)c2cc(N(C)C)ccc2O[C@H]1CN(C)C(=O)Nc1ccccc1` gave CFTR F508del cor -3.
For COCC(=O)N1C[C@@H](C)[C@H](OC)CN(C)C(=O)c2cc(NC(=O)c3ccc(F)cc3)ccc2OC[C@H]1C the results were CFTR F508del cor -1.
Screening CCOC(=O)c1c(NC(=O)C(=O)N/N=C/c2ccccc2O)sc2c1CCCCC2 returned CFTR F508del cor 16*, STEP block -5, LMPTP block 0, Scp1 inh -5, SUMO1 PPI mod 1 and DNMT1 block 12.
Screening Cn1nc(-c2ccccn2)nc2c(=O)n(C)c(=O)nc1-2 returned CFTR F508del cor -16, STEP block 67*, LMPTP block 68*, Scp1 inh -14, SUMO1 PPI mod 34 and DNMT1 block 98*.
Screening Cc1noc(C)c1S(=O)(=O)Nc1ccc2c(c1)C(=O)N([C@@H](C)CO)C[C@H](C)[C@@H](CN(C)S(=O)(=O)c1ccc(F)cc1)OCCCC[C@H](C)O2 returned CFTR F508del cor 2.
For COc1ccc2cc3[n+](cc2c1O)CCc1cc2c(cc1-3)OCO2 the results were CFTR F508del cor -1, LMPTP block 64* and SUMO1 PPI mod 38.
